In ChEMBL document CHEMBL1140923, “Discovery of imidazo[1,2-b]thiazole derivatives as novel SIRT1 activators” (J Med Chem, 2009) one finds Activity, IC50 and Cmax data, which are given here for 1 compound.

The subject of data set [1] is Rattus norvegicus. Nature of the data set: Antidiabetic activity in genetic Zucker fa/fa rat model assessed as reduction of glucose production at 100 mg/kg, po daily once after 3 weeks by pyruvate tolerance test. Set-up: dose 100 mg/kg. Type of data set: functional, organism-based. The procedure, abridged:
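Male Zucker fa/fa rats, housed singly, were gavaged daily from 7 weeks of age with 100 mg/kg or vehicle (2% HPMC + 0.2% DOSS), 5 per group. Fed tail-vein glucose was taken on day 22. Also on day 22, after an overnight fast, sodium pyruvate 1 g/kg was given ip and glucose was read at 0-90 min.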

The target in data set [2] is Voltage-gated inwardly rectifying potassium channel KCNH2 (Homo sapiens, UniProt Q12809). Nature of the data set: Inhibition of human ERG by patch clamp method. The essentials:
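hERG was measured by patch clamp.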
(In general: In patch-clamp work, channel activity is measured electrically.)

Data set [3] has as its system Rattus norvegicus. Briefly: Antidiabetic activity in genetic Zucker fa/fa rat model assessed as increase in glucose disposal rate at 100 mg/kg, po daily once after 4 weeks by hyperinsulinemic-euglycemic clamp. Type of data set: functional. The procedure, abridged:
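Zucker fa/fa rats, cannulated 5 days beforehand and fasted 8 h, underwent the clamp after 4 weeks of dosing. [3-3H]glucose tracer was primed and infused, then insulin 25 (mU/kg)/min was started. Variable 50% dextrose held blood glucose at 100 mg/dL over 120 min, with tracer specific activity sampled at 110 and 120 min.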

The target of data set [4] is Sodium-dependent noradrenaline transporter (Homo sapiens, UniProt P23975). Briefly: Inhibition of norepinephrine transporter.
The next data set has as its system Mus musculus. Nature of the data set: Toxicity in diet-induced obesity C57BL/6 mouse model assessed as hemoglobin at 100 mg/kg, po daily once for 10 weeks. The conditions noted are these: in vivo, 1680 h. Type of data set: organism-based. Set-up: dose 100 mg/kg, route oral. The essentials:
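Male C57BL/6 mice were fed a 60%-fat diet from 9 weeks of age until about 40 g, in groups of 6-10. They were dosed by oral gavage once daily in 2% HPMC + 0.2% DOSS, with 29 at 100 mg/kg and rosiglitazone at 5 mg/kg, alongside vehicle groups on lean and high-fat diet. Fed glucose was read at weeks 2, 4, 6, 8 and 10. Clinical chemistry and hematology were also measured. Analysis by ANOVA.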

Data set [5] concerns Salmonella typhimurium. Nature of the data set: Mutagenic activity in Salmonella Typhimurium TA98 in absence of S9 activation. Type of data set: toxicity, organism-based. The settings on record: salmonella enterica subsp. enterica serovar typhimurium.
Data set [6] deals with Salmonella typhimurium. Briefly: Mutagenic activity in Salmonella Typhimurium TA98 in presence of S9 activation. Type of data set: toxicity, organism-based. The conditions noted are these: salmonella enterica subsp. enterica serovar typhimurium.
The target in data set [7] is T1, Alpha-2A adrenergic receptor (Homo sapiens, UniProt P08913).
T1 sequence (P08913 whole entry): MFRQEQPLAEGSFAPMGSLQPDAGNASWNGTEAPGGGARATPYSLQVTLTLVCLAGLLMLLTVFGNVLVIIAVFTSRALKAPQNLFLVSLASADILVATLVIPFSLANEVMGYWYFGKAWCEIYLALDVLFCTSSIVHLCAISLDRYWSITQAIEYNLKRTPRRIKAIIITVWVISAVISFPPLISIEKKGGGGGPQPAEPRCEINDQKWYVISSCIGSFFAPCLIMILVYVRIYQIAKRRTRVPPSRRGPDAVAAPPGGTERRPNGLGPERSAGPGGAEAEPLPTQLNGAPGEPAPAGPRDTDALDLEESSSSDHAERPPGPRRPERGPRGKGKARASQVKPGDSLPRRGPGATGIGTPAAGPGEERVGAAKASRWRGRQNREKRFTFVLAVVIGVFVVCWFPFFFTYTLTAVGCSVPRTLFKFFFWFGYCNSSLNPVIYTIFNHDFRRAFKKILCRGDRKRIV
Nature of the data set: Inhibition of adrenergic alpha2A receptor.

Data set [8] in a line: Cmax in C57BL/6 mouse at 100 mg/kg, po or 10 mg/kg, iv. The conditions noted are these: in vivo. Type of data set: ADME, organism-based. The procedure, abridged:
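Male C57BL/6 mice (18-22 g; 3 per dose group per time point), given 100 mg/kg po as the hydrochloride salt in 2% HPMC + 0.2% DOSS, or 10 mg/kg iv by tail vein in 10% ethanol/40% polyethylene glycol/50% H2O. Plasma was taken at 5, 30, 120 and 360 min after dosing and drug levels were measured.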

Data set [9] in a line: Inhibition of sodium channel site 2.

The structures appear in SMILES notation. The source made the active and inactive calls. The calls are words filed in the database; no cut-off is given here. Some results are limits rather than exact numbers.

Sequence of Sodium-dependent noradrenaline transporter (P23975 whole entry): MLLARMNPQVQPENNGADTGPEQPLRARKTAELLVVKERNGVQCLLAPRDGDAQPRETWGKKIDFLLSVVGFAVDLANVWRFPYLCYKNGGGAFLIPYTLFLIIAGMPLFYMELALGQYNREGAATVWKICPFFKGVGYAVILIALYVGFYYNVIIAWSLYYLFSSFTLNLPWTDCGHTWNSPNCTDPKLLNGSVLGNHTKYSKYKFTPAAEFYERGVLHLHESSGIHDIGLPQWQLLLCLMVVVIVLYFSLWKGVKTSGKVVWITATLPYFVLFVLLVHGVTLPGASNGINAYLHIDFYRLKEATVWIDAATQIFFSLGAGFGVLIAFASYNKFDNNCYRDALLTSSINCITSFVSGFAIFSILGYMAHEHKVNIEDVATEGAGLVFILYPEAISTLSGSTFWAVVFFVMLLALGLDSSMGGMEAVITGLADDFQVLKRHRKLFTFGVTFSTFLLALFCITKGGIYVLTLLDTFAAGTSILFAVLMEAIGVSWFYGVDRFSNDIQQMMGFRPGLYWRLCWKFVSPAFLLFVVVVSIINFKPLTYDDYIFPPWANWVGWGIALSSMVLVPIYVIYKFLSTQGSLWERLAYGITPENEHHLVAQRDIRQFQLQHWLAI
Sequence of Voltage-gated inwardly rectifying potassium channel KCNH2 (Q12809 whole entry): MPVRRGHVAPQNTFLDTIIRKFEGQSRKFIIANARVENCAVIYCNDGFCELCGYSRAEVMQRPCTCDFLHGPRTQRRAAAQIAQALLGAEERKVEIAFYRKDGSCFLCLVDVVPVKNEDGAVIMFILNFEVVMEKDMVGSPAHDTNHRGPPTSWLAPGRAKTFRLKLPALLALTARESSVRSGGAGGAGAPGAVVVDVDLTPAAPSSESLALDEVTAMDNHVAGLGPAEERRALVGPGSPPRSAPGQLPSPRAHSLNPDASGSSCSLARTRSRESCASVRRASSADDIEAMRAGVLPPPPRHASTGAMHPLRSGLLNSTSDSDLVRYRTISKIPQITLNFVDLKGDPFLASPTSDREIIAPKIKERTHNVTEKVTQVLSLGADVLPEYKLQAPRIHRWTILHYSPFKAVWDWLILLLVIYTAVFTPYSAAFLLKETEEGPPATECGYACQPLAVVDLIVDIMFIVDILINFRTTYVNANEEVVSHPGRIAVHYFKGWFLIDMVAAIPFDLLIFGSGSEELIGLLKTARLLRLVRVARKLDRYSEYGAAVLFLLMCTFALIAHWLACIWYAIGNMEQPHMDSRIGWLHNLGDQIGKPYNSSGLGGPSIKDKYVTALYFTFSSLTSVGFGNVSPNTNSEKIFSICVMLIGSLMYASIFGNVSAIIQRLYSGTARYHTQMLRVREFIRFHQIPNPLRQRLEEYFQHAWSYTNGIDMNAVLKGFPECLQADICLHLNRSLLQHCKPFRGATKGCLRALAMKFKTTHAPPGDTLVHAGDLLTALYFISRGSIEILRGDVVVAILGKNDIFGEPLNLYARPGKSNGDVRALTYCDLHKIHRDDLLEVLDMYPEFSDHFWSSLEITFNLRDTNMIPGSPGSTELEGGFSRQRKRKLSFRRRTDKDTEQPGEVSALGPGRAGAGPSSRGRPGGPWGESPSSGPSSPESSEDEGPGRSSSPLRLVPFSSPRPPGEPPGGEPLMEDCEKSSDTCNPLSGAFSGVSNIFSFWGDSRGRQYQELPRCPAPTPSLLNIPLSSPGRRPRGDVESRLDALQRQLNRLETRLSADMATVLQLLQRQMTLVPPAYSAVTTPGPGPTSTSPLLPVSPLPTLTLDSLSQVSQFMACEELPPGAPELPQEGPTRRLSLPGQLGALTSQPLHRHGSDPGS

In general, IC50 refers to the point on the concentration scale where inhibition reaches its midpoint. A higher IC50 goes with lower potency. One may read the Cmax as the maximum level reached in the sampled fluid or tissue. On to `O=C(Nc1ccccc1-c1cn2c(CN3CCNCC3)csc2n1)c1cnc2ccccc2n1`, for which, in the data set with Rattus norvegicus [1], the outcome was Active. The IC50 in data set [2] was greater than 10000 nM; in data set [4], 2470 nM; in data set [7], 2830 nM; in data set [9] it was 3370 nM. The Activity with Rattus norvegicus [3] is recorded as 20%; with Mus musculus it was “Active”; in the data set with Salmonella typhimurium [5], “Non-toxic”; in the data set on Salmonella typhimurium [6] it was “Non-toxic”. In data set [8], this compound came in with a Cmax of 1000 nM.
